Results on two compounds are retold here after PubChem BioAssay AID588483 (Southern Research Specialized Biocontainment Screening …, 2011).

The nature of assay [1]: HEp-2 cell cytotoxicity, dose response, cytotoxicity control for RSV inhibitor project, synthesized compounds, set 14 (AID 588483). Conditions: HEp-2 cell viability, luminescence (cytotoxicity counter-screen); at 150 µM (top of the series). In outline:
(§1)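 test system = uninfected HEp-2 human cells, no virus added | input = 10,595 HEp-2 cells per well | buffer or medium = DMEM/F12 plus HI-FBS | compound dosing = 1:2 dilution steps, 0.5% DMSO | incubation = 6 days at 37 °C | measured by = ATP-based luminescence with CellTiter-Glo reagent | measure = percent viability versus cell-control median, CC50 from four-parameter fit | replicates = triplicate wells per compound concentration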
(Counterscreens check selectivity or assay interference.)

In assay [2] the test system is HEp-2 cell viability, luminescence (cytotoxicity counter-screen). The assay is described as above. The procedure, abridged: as §1

Several values for one entry are separate records, joined by “and”; a condition that tells them apart may be missing. Identical values can stand only once. Activity calls are given as the source filed them.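 Rule for the calls: active = viability below 70% at any tested concentration, read as cytotoxicity; inactive = the rest.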

As usually defined, the viability is a read-out of living cells in per cent, often relative to untreated cells. `O=C(O)c1ccc(Cn2c(=O)n(Cc3ccc(C(=O)NCC4COC4)cc3)c(=O)c3ccccc32)cc1`: the viability in assay [1] is 119% (inactive) and 107% (inactive).
As a reminder, the CC50 is the concentration giving 50% cytotoxicity. With `CN(C)c1ccc(Cn2c(=O)n(Cc3ccc(C(=O)NCC4COC4)cc3)c(=O)c3ccccc32)cc1`, the CC50 in assay [2] is 29.7 µM.
